According to ChEMBL document CHEMBL3751813, “Nonpeptidic Amphiphilic Xanthone Derivatives: Structure-Activity Relationship and Membrane-Targeting Properties” (J Med Chem, 2016):
≈ marks a conversion by molar mass, not a printed value.

Experiments:
Staphylococcus aureus [1] = assay: Antibacterial activity against clinical isolates of Staphylococcus aureus DM4001R after 24 hrs by […]; assay type: functional
[2] = Selectivity index, ratio of HC50 for hemolytic activity against New Zealand white rabbit RBC to MIC for clinical isolates of Staphylococcus aureus DM4001
Staphylococcus aureus [3] = assay: Antibacterial activity against clinical isolates of methicillin-resistant Staphylococcus aureus DM9808R after 24 hrs by […]; assay type: functional
Bacillus cereus = assay: Antibacterial activity against clinical isolates of Bacillus cereus ATCC 11778 after 24 hrs by […]; assay type: functional; conditions: ATCC 11778, 24 h
Staphylococcus aureus [4] = assay: Induction of membrane permeabilization in clinical isolates of Staphylococcus aureus DM4001 at MIC by SYTOX green uptake assay; assay type: functional
Outline: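 Exponential-phase cells washed twice in 20 mM PBS pH 7 and adjusted to OD620 0.09. Given 3 µM SYTOX Green and kept in the dark until fluorescence was stable, then compound added. Fluorescence followed in a stirred cuvette at ex 504/em 523 nm. Melittin 10 µg/mL was the positive control. Run at least twice; one run reported.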

Staphylococcus aureus [5] = assay: Induction of membrane permeabilization in clinical isolates of Staphylococcus aureus DM4001 assessed as ATP leakage at MIC incubated for 10 mins by firefly luciferase based luminometry analysis; assay type: functional
Outline: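 Exponential-phase cells washed twice in 20 mM PBS pH 7 and set to OD620 0.3. Exposed 10 min at 37 °C, then spun at 4000 rpm for 5 min. Supernatant mixed with luciferase reagent (1 mM DTT, 0.5 mM D-luciferin, 1.25 µg/mL firefly luciferase). Luminescence read over 30 cycles.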

[6] = Hemolytic activity against New Zealand white rabbit RBC after 1 hr by microplate reader analysis; assay type: ADME, cell-based, Oryctolagus cuniculus, Erythrocyte; conditions: rabbit red blood cells
Outline: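 Rabbit RBCs spun from serum at 3,000 rpm for 10 min and washed twice in PBS. Mixed with compound in DMF at 4% v/v RBCs, 1 h at 37 °C. After centrifugation, hemoglobin in the supernatant read at 576 nm. 2% Triton X-100 was the positive control and 1% DMF the negative control.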

Staphylococcus aureus [7] = assay: Antibacterial activity against clinical isolates of methicillin-resistant Staphylococcus aureus DM21455 after 24 hrs by […]; assay type: functional; conditions: DM21455, 24 h

Structure (SMILES) | MIC (Staphylococcus aureus [1]) [µg/mL] | Selectivity ratio [2] | MIC (Staphylococcus aureus [3]) [µg/mL] | MIC (Bacillus cereus) [µg/mL] | Activity (Staphylococcus aureus [4]) [cps] | Activity (Staphylococcus aureus [5]) [µM] | HC50 at 1 h [6] [µg/mL] | MIC (Staphylococcus aureus [7]) [µg/mL]
CCCN(CC)CCCCOc1cc2oc3cc(OCCCCN(CC)CCC)c(OC)c(CC=C(C)C)c3c(=O)c2c(O)c1CC=C(C)C | 6.25 (≈ 9.02 µM) | 5.1 | 6.25 (≈ 9.02 µM) | 25 (≈ 36.1 µM) | 82176 | 12.736 | 63.3 | 12.5 (≈ 18 µM)
CCCN(CCC)CCCCOc1cc2oc3cc(OCCCCN(CCC)CCC)c(OC)c(CC=C(C)C)c3c(=O)c2c(O)c1CC=C(C)C | 25 (≈ 34.7 µM) | > 8 | 50 (≈ 69.3 µM) | 50 (≈ 69.3 µM) | 53637 | 5.123 | > 200 | 25 (≈ 34.7 µM)
COc1c(OCCCCN2C(=O)c3ccccc3C2=O)cc2oc3cc(OCCCCN4C(=O)c5ccccc5C4=O)c(CC=C(C)C)c(O)c3c(=O)c2c1CC=C(C)C | > 50 | – | > 50 | > 50 | – | – | > 200 | > 50
CCCN(C)CCCCOc1cc2oc3cc(OCCCCN(C)CCC)c(OC)c(CC=C(C)C)c3c(=O)c2c(O)c1CC=C(C)C | 25 (≈ 37.6 µM) | 1.3 | 25 (≈ 37.6 µM) | 12.5 (≈ 18.8 µM) | 87537 | 3.945 | 32.6 | 12.5 (≈ 18.8 µM)
COc1c(OCCCCN2CCC(O)CC2)cc2oc3cc(OCCCCN4CCC(O)CC4)c(CC=C(C)C)c(O)c3c(=O)c2c1CC=C(C)C | 6.25 (≈ 8.67 µM) | 5.8 | 3.12 (≈ 4.33 µM) | 6.25 (≈ 8.67 µM) | 50250 | 5.938 | 36 | 12.5 (≈ 17.3 µM)
CCN1CCN(CCCCOc2cc3oc4cc(OCCCCN5CCN(CC)CC5)c(OC)c(CC=C(C)C)c4c(=O)c3c(O)c2CC=C(C)C)CC1 | 25 (≈ 33.5 µM) | 5.5 | 12.5 (≈ 16.7 µM) | 25 (≈ 33.5 µM) | 15095 | 7.822 | 138 | 6.25 (≈ 8.37 µM)
CCN(CCCCOc1cc2oc3cc(OCCCCN(CC)C(C)C)c(OC)c(CC=C(C)C)c3c(=O)c2c(O)c1CC=C(C)C)C(C)C | 25 (≈ 36.1 µM) | 2.2 | 12.5 (≈ 18 µM) | 12.5 (≈ 18 µM) | 97824 | 5.407 | 54.6 | 25 (≈ 36.1 µM)
COc1c(OCCCCNC(=N)N)cc2oc3cc(OCCCCNC(=N)N)c(CC=C(C)C)c(O)c3c(=O)c2c1CC=C(C)C | 3.12 (≈ 4.91 µM) | 20.5 | 6.25 (≈ 9.81 µM) | 6.25 (≈ 9.81 µM) | 68378 | 2.237 | 64.1 | 6.25 (≈ 9.81 µM)
COc1c(OCCCCI)cc2oc3cc(OCCCCI)c(CC=C(C)C)c(OCCCCI)c3c(=O)c2c1CC=C(C)C | > 50 | – | > 50 | 50 (≈ 52.3 µM) | – | – | > 200 | > 50
COc1c(OCCCCn2ccnc2)cc2oc3cc(OCCCCn4ccnc4)c(CC=C(C)C)c(O)c3c(=O)c2c1CC=C(C)C | > 50 | – | > 50 | > 50 | – | – | > 200 | > 50
COc1c(OCCCCN2CCN(CCN(C)C)CC2)cc2oc3cc(OCCCCN4CCN(CCN(C)C)CC4)c(CC=C(C)C)c(O)c3c(=O)c2c1CC=C(C)C | 6.25 (≈ 7.5 µM) | 5.7 | 3.12 (≈ 3.75 µM) | 6.25 (≈ 7.5 µM) | 5850 | 2.975 | 35.9 | 3.12 (≈ 3.75 µM)
CCCCN(C)CCCCOc1cc2oc3cc(OCCCCN(C)CCCC)c(OC)c(CC=C(C)C)c3c(=O)c2c(O)c1CC=C(C)C | 50 (≈ 72.2 µM) | 1.2 | 50 (≈ 72.2 µM) | 25 (≈ 36.1 µM) | 114095 | 8.862 | 60.5 | 25 (≈ 36.1 µM)
CCN(C)CCCCOc1cc2oc3cc(OCCCCN(C)CC)c(OC)c(CC=C(C)C)c3c(=O)c2c(O)c1CC=C(C)C | 1.56 (≈ 2.45 µM) | 16.1 | 6.25 (≈ 9.81 µM) | 6.25 (≈ 9.81 µM) | 12456 | 1.734 | 25.1 | 1.56 (≈ 2.45 µM)
COc1c(OCCCCN2CCN(C(=O)OC(C)(C)C)CC2)cc2oc3cc(OCCCCN4CCN(C(=O)OC(C)(C)C)CC4)c(CC=C(C)C)c(O)c3c(=O)c2c1CC=C(C)C | > 50 | – | > 50 | > 50 | – | – | > 200 | > 50
COc1c(OCCCCN2CCSCC2)cc2oc3cc(OCCCCN4CCSCC4)c(CC=C(C)C)c(O)c3c(=O)c2c1CC=C(C)C | > 50 | – | > 50 | > 50 | 7129 | 0.005 | > 200 | > 50
CCCCCN(C)CCCCOc1cc2oc3cc(OCCCCN(C)CCCCC)c(OC)c(CC=C(C)C)c3c(=O)c2c(O)c1CC=C(C)C | 25 (≈ 34.7 µM) | > 8 | 25 (≈ 34.7 µM) | 12.5 (≈ 17.3 µM) | 47166 | 8.949 | > 200 | 25 (≈ 34.7 µM)
COc1c(OCCCCN2CCCC2)cc2oc3cc(OCCCCN4CCCC4)c(CC=C(C)C)c(O)c3c(=O)c2c1CC=C(C)C | 1.56 (≈ 2.36 µM) | 16 | 1.56 (≈ 2.36 µM) | 6.25 (≈ 9.46 µM) | 814 | 0.465 | – | 1.56 (≈ 2.36 µM)
COc1c(OCCCCN2CCCC2)cc2oc3cc(OCCCCN4CCCC4)c(CCC(C)C)c(O)c3c(=O)c2c1CCC(C)C | 12.5 (≈ 18.8 µM) | 1.4 | 6.25 (≈ 9.4 µM) | 6.25 (≈ 9.4 µM) | – | – | 34.8 | 6.25 (≈ 9.4 µM)
CCCCCCN(C)CCCCOc1cc2oc3cc(OCCCCN(C)CCCCCC)c(OC)c(CC=C(C)C)c3c(=O)c2c(O)c1CC=C(C)C | 50 (≈ 66.7 µM) | > 4 | 50 (≈ 66.7 µM) | 50 (≈ 66.7 µM) | 74047 | 8.545 | > 200 | 50 (≈ 66.7 µM)
COc1c(OCCCCN2CCNCC2)cc2oc3cc(OCCCCN4CCNCC4)c(CC=C(C)C)c(O)c3c(=O)c2c1CC=C(C)C | 6.25 (≈ 9.05 µM) | 11.5 | 6.25 (≈ 9.05 µM) | 12.5 (≈ 18.1 µM) | 24629 | 3.154 | 72.1 | 12.5 (≈ 18.1 µM)
CCCCN(CC)CCCCOc1cc2oc3cc(OCCCCN(CC)CCCC)c(OC)c(CC=C(C)C)c3c(=O)c2c(O)c1CC=C(C)C | 12.5 (≈ 17.3 µM) | > 16 | 6.25 (≈ 8.67 µM) | 25 (≈ 34.7 µM) | 64790 | 12.48 | > 200 | 25 (≈ 34.7 µM)
COc1c(OCCCCn2cncn2)cc2oc3cc(OCCCCn4cncn4)c(CC=C(C)C)c(O)c3c(=O)c2c1CC=C(C)C | > 50 | – | > 50 | > 50 | 1979 | 0.416 | > 200 | > 50
O=c1c2ccc(OCCCCN3CCCC3)cc2oc2cc(OCCCCN3CCCC3)cc(O)c12 | > 50 | – | > 50 | > 50 | – | – | > 200 | > 50
COc1c(OCCCCN(C)C)cc2oc3cc(OCCCCN(C)C)c(CCC(C)C)c(O)c3c(=O)c2c1CCC(C)C | 12.5 (≈ 20.4 µM) | 4.9 | 25 (≈ 40.8 µM) | 12.5 (≈ 20.4 µM) | – | – | 60.7 | 12.5 (≈ 20.4 µM)
CCN(CCO)CCCCOc1cc2oc3cc(OCCCCN(CC)CCO)c(OC)c(CC=C(C)C)c3c(=O)c2c(O)c1CC=C(C)C | 6.25 (≈ 8.97 µM) | 5.1 | 3.12 (≈ 4.48 µM) | 3.12 (≈ 4.48 µM) | 112772 | 5.027 | 31.8 | 6.25 (≈ 8.97 µM)
COc1c(OCCCCN(CCO)CCO)cc2oc3cc(OCCCCN(CCO)CCO)c(CC=C(C)C)c(O)c3c(=O)c2c1CC=C(C)C | 3.12 (≈ 4.29 µM) | – | 1.56 (≈ 2.14 µM) | 3.12 (≈ 4.29 µM) | 59694 | 3.741 | 60.6 | 0.78 (≈ 1.07 µM)
COc1c(OCCCCN2CCCCC2)cc2oc3cc(OCCCCN4CCCCC4)c(CC=C(C)C)c(O)c3c(=O)c2c1CC=C(C)C | 0.78 (≈ 1.13 µM) | 24.7 | 1.56 (≈ 2.26 µM) | 6.25 (≈ 9.07 µM) | 2797 | 0.626 | – | 1.56 (≈ 2.26 µM)
COc1c(OCCCCN2CCOCC2)cc2oc3cc(OCCCCN4CCOCC4)c(CC=C(C)C)c(O)c3c(=O)c2c1CC=C(C)C | > 50 | – | > 50 | > 50 | 6358 | 0.229 | > 200 | > 50
COc1c(OCCCCn2cccn2)cc2oc3cc(OCCCCn4cccn4)c(CC=C(C)C)c(O)c3c(=O)c2c1CC=C(C)C | > 50 | – | > 50 | > 50 | 3445 | 0.31 | > 200 | > 50
